Holding throughout (type): functional
One test relates to Enterobacter sp. In words: Antibacterial activity against Enterobacter sp. The essentials: (§1)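 Aerobic isolates run by CLSI broth microdilution in cation-adjusted Mueller-Hinton II broth (streptococci plus 2–5% lysed horse blood), about 5 × 10^5 CFU/ml final; 24 h at 35–37°C aerobically; MIC read as lowest concentration without visible growth.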
A further test has as its system Haemophilus influenzae. The experiment in a line: Antibacterial activity against Haemophilus influenzae after 24 hrs by broth microdilution method. A digest of the protocol: (§2)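 CLSI broth microdilution in cation-adjusted Mueller-Hinton II broth, final inoculum about 5 × 10^5 CFU/ml for most strains; streptococci supplemented with 2–5% lysed horse blood, H. influenzae in Haemophilus test medium. Aerobic incubation at 35–37°C for 24 h; MIC = lowest concentration with no visible growth.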
In general terms: In broth dilution the organism is exposed to a series of concentrations in liquid medium.

The next test relates to Escherichia coli. The experiment in a line: Antibacterial activity against Escherichia coli after 24 hrs by broth microdilution method. The essentials: as §2
For another test, the system named is Klebsiella pneumoniae. The experiment in a line: Antibacterial activity against Klebsiella pneumoniae. The essentials: as §1
For a further test, the system named is Acinetobacter baumannii. In words: Antibacterial activity against Acinetobacter baumannii after 24 hrs by broth microdilution method. The essentials:
as §2

The next test relates to Moraxella catarrhalis. The experiment in a line: Antibacterial activity against Moraxella catarrhalis after 24 hrs by broth microdilution method. A digest of the protocol:
as §2

Another test deals with Pseudomonas aeruginosa. In words: Antibacterial activity against Pseudomonas aeruginosa after 24 hrs by broth microdilution method. The essentials: as §2
The test system of a further test is Streptococcus viridans. In words: Antibacterial activity against Streptococcus viridans after 24 hrs by broth microdilution method. A digest of the protocol: as §2
Another test deals with Enterococcus faecalis. In words: Antibacterial activity against Enterococcus faecalis. A digest of the protocol:
as §1

The next test deals with Neisseria gonorrhoeae. The experiment in a line: Antibacterial activity against Neisseria gonorrhoeae after 24 hrs by broth microdilution method. A digest of the protocol:
as §2

The test system of a further test is Legionella pneumophila. In words: Antibacterial activity against Legionella pneumophila after 24 hrs by broth microdilution method.
Test [1] concerns Staphylococcus aureus. The experiment in a line: Antibacterial activity against methicillin-resistant Staphylococcus aureus after 24 hrs by broth microdilution method. A digest of the protocol:
(§3)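 Broth microdilution per CLSI in cation-adjusted Mueller-Hinton II broth, final inoculum approximately 5 × 10^5 CFU/ml. Plates were incubated aerobically at 35 to 37°C for 24 h. MIC was the lowest concentration giving no visible growth. Reserpine, where used, was at a final concentration of 20 μg/ml.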

The subject of the next test is Streptococcus pyogenes. In words: Antibacterial activity against Streptococcus pyogenes. A digest of the protocol:
as §1

Test [2] relates to Staphylococcus aureus. In words: Antibacterial activity against methicillin-susceptible Staphylococcus aureus after 24 hrs by broth microdilution method. A digest of the protocol:
as §3

The subject of the next test is Neisseria meningitidis. The experiment in a line: Antibacterial activity against Neisseria meningitidis after 24 hrs by broth microdilution method. A digest of the protocol: as §2
In a further test the test system is Enterococcus faecium. In words: Antibacterial activity against Enterococcus faecium. A digest of the protocol: as §1
The subject of another test is Streptococcus pneumoniae. In words: Antibacterial activity against Streptococcus pneumoniae by agar dilution method. Background: Agar dilution tests growth on a series of plates holding different concentrations.
The test system of test [3] is Mycoplasmoides pneumoniae. In words: Antibacterial activity against Mycoplasma pneumoniae after 24 hrs by broth microdilution method.
In another test the test system is Cutibacterium acnes. The experiment in a line: Antibacterial activity against Propionibacterium acnes. A digest of the protocol:
(§4)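 Anaerobes by CLSI agar dilution on brucella agar with hemin, vitamin K and 5% laked sheep blood; inoculum from 24-h enriched blood agar colonies resuspended in brucella broth to 0.5 McFarland. Plates incubated anaerobically at 35–37°C for 48 h.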

The next test deals with Peptostreptococcus sp. The experiment in a line: Antibacterial activity against Peptostreptococcus sp. by agar dilution method. A digest of the protocol:
as §4

The next test deals with Clostridioides difficile. In words: Antibacterial activity against Clostridium difficile by agar dilution method. A digest of the protocol: as §4
A further test relates to Bacteroides fragilis. The experiment in a line: Antibacterial activity against Bacteroides fragilis by agar dilution method. A digest of the protocol: as §4

Converted amounts (≈) assume the structure as drawn.

For the compound `CC1(C)S[C@@H]2[C@H](NC(=O)[C@H](N)c3ccccc3)C(=O)N2[C@H]1C(=O)O` [AMPICILLIN], the MIC50 against Enterobacter sp. was above 32 µg/mL; against Haemophilus influenzae, above 16 µg/mL; against Escherichia coli, 4 µg/mL (≈ 11.4 µM); in the test on Klebsiella pneumoniae, above 32 µg/mL; in the test on Acinetobacter baumannii, 16 µg/mL (≈ 45.8 µM); in the test on Moraxella catarrhalis it was 4 µg/mL (≈ 11.4 µM). Besides, the MIC50 in the test on Pseudomonas aeruginosa is above 32 µg/mL. The MIC90 against Enterobacter sp. was above 32 µg/mL; against Haemophilus influenzae, above 16 µg/mL; with Escherichia coli, above 32 µg/mL; against Klebsiella pneumoniae it was above 32 µg/mL; with Acinetobacter baumannii it was above 32 µg/mL; in the test with Moraxella catarrhalis it was 8 µg/mL (≈ 22.9 µM). The same compound gave an MIC90 against Pseudomonas aeruginosa above 32 µg/mL.

For the compound `CC[C@H]1OC(=O)[C@H](C)[C@@H](O[C@H]2C[C@@](C)(OC)[C@@H](O)[C@H](C)O2)[C@H](C)[C@@H](O[C@@H]2O[C@H](C)C[C@H](N(C)C)[C@H]2O)[C@](C)(O)C[C@@H](C)CN(C)[C@H](C)[C@@H](O)[C@]1(C)O` [AZITHROMYCIN], the MIC50 against Streptococcus viridans is 1 µg/mL (≈ 1.34 µM); in the test with Enterococcus faecalis it was 4 µg/mL (≈ 5.34 µM); in the test with Neisseria gonorrhoeae, 0.06 µg/mL (≈ 0.0801 µM); with Staphylococcus aureus [1], above 8 µg/mL; with Haemophilus influenzae, 0.5 µg/mL (≈ 0.668 µM); in the test on Streptococcus pyogenes it was 0.12 µg/mL (≈ 0.16 µM). For the same compound, the MIC50 was 1 µg/mL (≈ 1.34 µM) with Staphylococcus aureus [2]; 0.5 µg/mL (≈ 0.668 µM) against Neisseria meningitidis; above 16 µg/mL against Enterococcus faecium; 0.015 µg/mL (≈ 0.02 µM) in the test on Moraxella catarrhalis; 4 µg/mL (≈ 5.34 µM) in the test with Streptococcus pneumoniae. In addition, the MIC90 was 4 µg/mL (≈ 5.34 µM) against Streptococcus viridans; above 16 µg/mL against Enterococcus faecalis; 0.12 µg/mL (≈ 0.16 µM) in the test with Neisseria gonorrhoeae; 2 µg/mL (≈ 2.67 µM) in the test with Haemophilus influenzae; above 8 µg/mL against Streptococcus pyogenes; above 8 µg/mL with Staphylococcus aureus [2]. Moreover, the MIC90 in the test with Neisseria meningitidis was 1 µg/mL (≈ 1.34 µM); with Enterococcus faecium it was above 16 µg/mL; with Moraxella catarrhalis, 0.03 µg/mL (≈ 0.0401 µM); against Streptococcus pneumoniae, above 8 µg/mL. Besides, the MIC was 0.12 µg/mL (≈ 0.16 µM) in the test on Legionella pneumophila and at most 0.004 µg/mL in [3].

As for `CO/N=C(\C(=O)N[C@@H]1C(=O)N2C(C(=O)[O-])=C(C[N+]3(C)CCCC3)CS[C@H]12)c1csc(N)n1` [CEFEPIME], the figures for the MIC50 in the test on Enterobacter sp., against Klebsiella pneumoniae and against Acinetobacter baumannii were 0.06 µg/mL (≈ 0.125 µM), 0.5 µg/mL (≈ 1.04 µM) and 2 µg/mL (≈ 4.16 µM), respectively. The MIC90 with Enterobacter sp. was 4 µg/mL (≈ 8.32 µM); in the test with Klebsiella pneumoniae, 32 µg/mL (≈ 66.6 µM); with Acinetobacter baumannii, 32 µg/mL (≈ 66.6 µM).

`CC(C)(O/N=C(\C(=O)N[C@@H]1C(=O)N2C(C(=O)[O-])=C(C[n+]3ccccc3)CS[C@H]12)c1csc(N)n1)C(=O)O` [CEFTAZIDIME]: the MIC50 in the test with Enterobacter sp. worked out at 0.5 µg/mL (≈ 0.915 µM); against Escherichia coli, 0.25 µg/mL (≈ 0.457 µM); in the test with Klebsiella pneumoniae, 32 µg/mL (≈ 58.5 µM); against Acinetobacter baumannii, 4 µg/mL (≈ 7.32 µM); in the test on Pseudomonas aeruginosa it was 2 µg/mL (≈ 3.66 µM). The MIC90 in the test on Enterobacter sp. was above 32 µg/mL; against Escherichia coli it was 0.5 µg/mL (≈ 0.915 µM); with Klebsiella pneumoniae, above 32 µg/mL; against Acinetobacter baumannii it was above 32 µg/mL; against Pseudomonas aeruginosa, 32 µg/mL (≈ 58.5 µM).

As to `CO/N=C(\C(=O)N[C@@H]1C(=O)N2C(C(=O)O)=C(CSc3nc(=O)c(O)nn3C)CS[C@H]12)c1csc(N)n1` [CEFTRIAXONE], the MIC50 was 0.12 µg/mL (≈ 0.216 µM) in the test with Streptococcus viridans; 0.004 µg/mL (≈ 0.00721 µM) in the test on Neisseria gonorrhoeae; 0.12 µg/mL (≈ 0.216 µM) in the test with Enterobacter sp.; below 0.008 µg/mL in the test on Haemophilus influenzae; 0.06 µg/mL (≈ 0.108 µM) against Escherichia coli; 0.03 µg/mL (≈ 0.0541 µM) with Streptococcus pyogenes. The MIC50 was 16 µg/mL (≈ 28.9 µM) against Klebsiella pneumoniae; 8 µg/mL (≈ 14.4 µM) in the test on Acinetobacter baumannii; 0.5 µg/mL (≈ 0.902 µM) in the test with Moraxella catarrhalis; 0.12 µg/mL (≈ 0.216 µM) against Streptococcus pneumoniae; 64 µg/mL (≈ 115 µM) with Pseudomonas aeruginosa. Moreover, the MIC90 is 1 µg/mL (≈ 1.8 µM) against Streptococcus viridans; 0.03 µg/mL (≈ 0.0541 µM) in the test on Neisseria gonorrhoeae; above 64 µg/mL in the test on Enterobacter sp.; 0.015 µg/mL (≈ 0.027 µM) in the test on Haemophilus influenzae; 0.06 µg/mL (≈ 0.108 µM) with Escherichia coli; 0.03 µg/mL (≈ 0.0541 µM) in the test on Streptococcus pyogenes. For the same compound, the MIC90 with Klebsiella pneumoniae was 32 µg/mL (≈ 57.7 µM); in the test on Acinetobacter baumannii, above 64 µg/mL; in the test on Moraxella catarrhalis, 1 µg/mL (≈ 1.8 µM); against Streptococcus pneumoniae it was above 2 µg/mL; against Pseudomonas aeruginosa, above 64 µg/mL.

Turning to `CCC[C@@H]1C[C@@H](C(=O)N[C@@H]([C@H]2O[C@H](SC)[C@H](O)[C@@H](O)[C@H]2O)[C@H](C)Cl)N(C)C1` [CLINDAMYCIN], the MIC50 was determined as 0.06 µg/mL (≈ 0.141 µM) against Cutibacterium acnes, 0.25 µg/mL (≈ 0.588 µM) with Peptostreptococcus sp., 2 µg/mL (≈ 4.71 µM) with Clostridioides difficile and 1 µg/mL (≈ 2.35 µM) in the test on Bacteroides fragilis. Further, the MIC90 against Cutibacterium acnes is 0.06 µg/mL (≈ 0.141 µM); against Peptostreptococcus sp. it was 1 µg/mL (≈ 2.35 µM); in the test on Clostridioides difficile it was above 32 µg/mL; in the test on Bacteroides fragilis, 4 µg/mL (≈ 9.41 µM).

For the compound `C[C@H]1c2cccc(O)c2C(=O)C2=C(O)[C@]3(O)C(=O)C(C(N)=O)=C(O)[C@@H](N(C)C)[C@@H]3[C@@H](O)[C@@H]21.O` [DOXYCYCLINE], the MIC in the test on Legionella pneumophila was 1 µg/mL; in test [3], 0.25 µg/mL.

In general, MIC refers to the smallest concentration in the dilution series that meets the test's criterion for growth inhibition.

Values taken from ChEMBL document CHEMBL1147099, “In vitro and in vivo antibacterial activities of heteroaryl isothiazolones against resistant gram-positive pathogens” (Antimicrob Agents Chemother, 2007).
